These results are taken from ChEMBL document CHEMBL1123585, “Differential effects of N-terminal modifications on the biological potencies of growth hormone releasing factor analogues with varying chain lengths” (1987).

Experiment [1] has as its system Rattus norvegicus. As to the kind of experiment: Effect on growth hormone release(GRF) was determined in nembutal-anesthetized rat, at dose of 80 ug/100 g body weight. Format: functional, organism-based. The method in brief: (§1)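 Male Charles River rats (175-275 g), anesthetized with sodium pentobarbital 6 mg/100 g body weight. Six to nine per group. Peptide or saline given subcutaneously in 0.5 mL, 30 min after anesthetic. Jugular vein blood taken 15 min post-injection. Plasma GH measured by radioimmunoassay and reported as ng/mL, mean ± SEM.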

Experiment [2] deals with Rattus norvegicus. As to the kind of experiment: Effect on growth hormone release(GRF) was determined in nembutal-anesthetized rat, at dose of 200 ug/100 g body weight. The class given is functional, organism-based. Put shortly: as §1
In experiment [3] the target is T1, Growth hormone-releasing hormone receptor (Rattus norvegicus) (UniProt Q02644).
T1 sequence (whole entry): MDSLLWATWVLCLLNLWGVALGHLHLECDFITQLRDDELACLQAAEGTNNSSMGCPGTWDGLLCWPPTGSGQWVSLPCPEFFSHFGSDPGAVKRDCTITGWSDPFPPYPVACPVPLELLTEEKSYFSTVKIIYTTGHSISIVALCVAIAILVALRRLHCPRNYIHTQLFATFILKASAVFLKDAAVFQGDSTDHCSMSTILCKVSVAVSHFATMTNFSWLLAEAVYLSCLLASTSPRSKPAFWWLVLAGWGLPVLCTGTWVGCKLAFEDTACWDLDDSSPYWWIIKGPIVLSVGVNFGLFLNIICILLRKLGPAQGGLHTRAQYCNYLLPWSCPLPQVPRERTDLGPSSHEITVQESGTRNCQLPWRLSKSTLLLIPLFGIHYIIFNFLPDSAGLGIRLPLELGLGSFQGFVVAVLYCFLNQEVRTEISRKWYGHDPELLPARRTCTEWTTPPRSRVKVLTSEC
As to the kind of experiment: Tested for the potency of growth hormone (GRF) on subcutaneous administration in anesthetized male Charles River rats. The class given is functional, organism-based. The method in brief:
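Pentobarbital-anesthetized male rats (175-275 g), six to nine per group, received two subcutaneous doses of analogue or of reference GRF(1-29)NH2, in 0.5 mL, 30 min after anesthesia. Plasma GH measured by RIA 15 min later. Potency with 95% confidence limits calculated from a four-point assay design by the Pugsley method.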

The target of experiment [4] is T1, Growth hormone-releasing hormone receptor (Rattus norvegicus). As to the kind of experiment: In vitro rat pituitary cell growth hormone response was obtained. Format: functional, cell-based. The conditions noted are these: Pituitary gland cell.
Experiment [5] shares this target. As to the kind of experiment: Effect on growth hormone release(GRF) was determined in nembutal-anesthetized rat, at dose of 10 ug/100 g body weight. The class given is functional. The method in brief:
as §1

In experiment [6] the test system is Rattus norvegicus. As to the kind of experiment: Effect on growth hormone release(GRF) was determined in nembutal-anesthetized rat, at dose of 4 ug/100 g body weight. Format: functional, organism-based. Put shortly: as §1

Turning to `CC[C@H](C)[C@H](NC(=O)[C@H](C)NC(=O)[C@H](CC(=O)O)NC(=O)[C@@H](C)NC(=O)[C@@H](N)Cc1ccc(O)cc1)C(=O)N[C@@H](Cc1ccccc1)C(=O)N[C@H](C(=O)N[C@@H](CC(N)=O)C(=O)N[C@@H](CO)C(=O)N[C@@H](Cc1ccc(O)cc1)C(=O)N[C@@H](CCCN=C(N)N)C(=O)N[C@@H](CCCCN)C(=O)N[C@H](C(=O)N[C@@H](CC(C)C)C(=O)NCC(=O)N[C@@H](CCC(N)=O)C(=O)N[C@@H](CC(C)C)C(=O)N[C@@H](CO)C(=O)N[C@@H](C)C(=O)N[C@@H](CCCN=C(N)N)C(=O)N[C@@H](CCCCN)C(=O)N[C@@H](CC(C)C)C(=O)N[C@@H](CC(C)C)C(=O)N[C@@H](CCC(N)=O)C(=O)N[C@@H](CC(=O)O)C(=O)N[C@H](C(=O)N[C@@H](CC(C)C)C(N)=O)[C@@H](C)CC)C(C)C)[C@@H](C)O` (stereo in doubt; 4), the Plasma GH release with Rattus norvegicus [1] worked out at 742 ng/mL; in the experiment with Rattus norvegicus [2], 1500 ng/mL. Further, the Potency stood at 7% in experiment [3] and 0.0004% in experiment [4].

Take `CC[C@H](C)[C@H](NC(=O)[C@H](C)NC(=O)[C@@H](CC(=O)O)NC(=O)[C@H](C)NC(=O)[C@@H](N)Cc1ccc(O)cc1)C(=O)N[C@@H](Cc1ccccc1)C(=O)N[C@H](C(=O)N[C@H](CC(N)=O)C(=O)N[C@@H](CO)C(=O)N[C@@H](Cc1ccc(O)cc1)C(=O)N[C@@H](CCCN=C(N)N)C(=O)N[C@@H](CCCCN)C(=O)N[C@H](C(=O)N[C@@H](CC(C)C)C(=O)NCC(=O)N[C@@H](CCC(N)=O)C(=O)N[C@@H](CC(C)C)C(=O)N[C@@H](CO)C(=O)N[C@@H](C)C(=O)N[C@@H](CCCN=C(N)N)C(=O)N[C@@H](CCCCN)C(=O)N[C@@H](CC(C)C)C(=O)N[C@@H](CC(C)C)C(=O)N[C@@H](CCC(N)=O)C(=O)N[C@@H](CC(=O)O)C(=O)N[C@H](C(=O)N[C@@H](CC(C)C)C(N)=O)[C@@H](C)CC)C(C)C)[C@@H](C)O`: the Potency in experiment [3] came out at 199%; in experiment [4], 83%. Also, the Plasma GH release in experiment [5] was 2170 ng/mL; in the experiment on Rattus norvegicus [6], 899 ng/mL.
